Hits are enriched below; roughly 4.3% of the tested compounds scored in any of these assays.
SR-BI DiI-HDL act: SR-BI HDL lipid transfer activation. CHO ldlA[mSR-BI] cells, DiI-HDL uptake fluorescence, 3 h; 100 = double the neutral-control signal. activation, % at 12.5 µM. 320,000 compounds, 0.096% hits;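 active = mean replicate activation of at least 60% and every replicate at or above 60%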;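 note: 0% = median plate neutral-control signal and 100% = twice that signal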
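system = CHO ldlA[mSR-BI] cells, LDL receptor-null, SR-BI overexpressing | medium = Ham's F12 with 0.5% BSA, HEPES 25 mM, pH 7.4 | probe or stimulus = DiI-HDL 10 µg/mL | compound dosing = single-point compound dose | incubation = compound exposure 3 h, 37 °C | technique = DiI fluorescence, bottom read | read-out = cell-associated DiI fluorescence as measure of HDL uptake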
SMARCA2 act: SMARCA2 function activation, primary screen. MG213 cells, MMTV-luciferase reporter, dexamethasone, overnight. activation, % at 9.1 µM. 370,000 compounds, 1% hits. AID 652017; in the data active = activation above about 7.8%;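 note: 0% = vehicle wells and 100% = reference activator wells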
AHR act: activators of human aryl hydrocarbon receptor; P35869; 320,000 compounds, 2.5% hits; AHR-responsive luciferase reporter cells, luminescence; activation, % at 5 µM; in the data active = activation above about 47%;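 note: 0% = vehicle wells and 100% = reference agonist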
Target sequence (P35869 whole entry, looked up): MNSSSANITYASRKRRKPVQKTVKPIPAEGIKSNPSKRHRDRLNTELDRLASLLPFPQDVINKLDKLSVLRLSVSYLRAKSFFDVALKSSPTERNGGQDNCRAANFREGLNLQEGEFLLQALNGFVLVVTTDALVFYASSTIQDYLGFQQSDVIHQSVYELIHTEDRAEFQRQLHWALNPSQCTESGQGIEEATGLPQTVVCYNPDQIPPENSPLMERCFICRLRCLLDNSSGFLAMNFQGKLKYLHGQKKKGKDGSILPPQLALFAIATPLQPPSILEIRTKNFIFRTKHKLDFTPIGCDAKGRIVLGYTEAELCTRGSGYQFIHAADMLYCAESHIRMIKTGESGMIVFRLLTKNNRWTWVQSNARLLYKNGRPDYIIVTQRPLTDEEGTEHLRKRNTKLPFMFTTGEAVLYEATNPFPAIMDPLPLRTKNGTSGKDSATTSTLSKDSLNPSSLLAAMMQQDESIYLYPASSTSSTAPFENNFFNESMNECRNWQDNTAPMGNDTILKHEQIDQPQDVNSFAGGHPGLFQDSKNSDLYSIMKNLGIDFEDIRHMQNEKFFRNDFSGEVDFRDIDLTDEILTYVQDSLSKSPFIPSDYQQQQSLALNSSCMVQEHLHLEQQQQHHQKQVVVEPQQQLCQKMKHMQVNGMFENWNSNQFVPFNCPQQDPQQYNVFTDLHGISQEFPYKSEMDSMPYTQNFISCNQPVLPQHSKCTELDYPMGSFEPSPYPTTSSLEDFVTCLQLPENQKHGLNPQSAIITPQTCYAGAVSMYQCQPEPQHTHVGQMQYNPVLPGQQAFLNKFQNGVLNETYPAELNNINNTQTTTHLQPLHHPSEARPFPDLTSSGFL
CR mimetic SO: caloric restriction mimetics inhibiting age-related superoxide in yeast; AID 2690; S. cerevisiae aged cells, superoxide DHE fluorescence; hits give low values; 330,000 compounds, 0.18% hits; superoxide response (% of plate mean), % at 10 µM;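 active = superoxide response under a set limit, about three screen SD below normal, cut at about 65% in these data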;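 note: yeast aged for seven days with compound at 30 °C before DHE staining; 100% = average MFI of all compound-treated wells on the plate with controls excluded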
Hep lipid drop: hepatic lipid droplet formation modulation; AML12 mouse hepatocytes, oleate lipid droplets, BODIPY imaging; inhibition, % at 6.5 µM; 240,000 compounds, 0.4% hits; AID 1656;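 active = lipid droplet intensity inhibited by at least 50%, with more than 500 cells counted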
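Material: mouse AML12 hepatocyte cell line, fixed after treatment; Timing: compound with oleate, overnight; Technique: high-content imaging of BODIPY-stained droplets and DAPI nuclei; Probe or stimulus: oleate, 100 µM final; Dosing: compound at 6.5 µM only.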
SR-BI DiI inh: mouse SR-BI HDL lipid transfer inhibition; Q61009; inhibition, % at 12.5 µM; ldlA[mSR-BI] CHO cells, DiI-HDL uptake fluorescence, 3 h; 320,000 compounds, 0.96% hits;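 active = mean replicate inhibition of at least 70% and a set share of replicates each scoring 70 or more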;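 note: 0% = median of neutral control wells and 100% = median of positive control wells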
SMARCA2 act conf: confirmation of SMARCA2 (BRM) function activators. shares compounds with SMARCA2 act. MG213 cells, MMTV-luciferase with dexamethasone, luminescence, overnight; MG213 cells expressing E1A, Rb sequestered; DMSO wells 0%, reference activator 100%. activation, % at 9.1 µM. 3,500 compounds, 30% hits;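 active = activation above its plate's cutoff, the mean activation of tested wells plus 3 SD, cut at about 7.9% in these data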
GAL4-VP16 Luc: GAL4-VP16 reporter activation counter-screen | shares compounds with SMARCA2 act | HEK293 GAL4-VP16 pG5luc reporter, luciferase luminescence; scaled: DMSO wells 0%, SAHA wells 100% | activation, % at 9.1 µM | 3,500 compounds, 41% hits;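 active = activation above the solvent-only control well mean plus 3 SD, averaged across control plates, cut at about 5.2% in these data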
Numbers without * were called inactive.

FC(F)(F)c1ccccc1CN1CCCc2nc(-c3ccccc3)ccc21 was read as SMARCA2 act 2.
`Cc1ccc2c(COC(=O)C3=COCCO3)cc(=O)oc2c1` gave SR-BI DiI-HDL act 5, SMARCA2 act 8.5*, SR-BI DiI inh -5, SMARCA2 act conf 0 and GAL4-VP16 Luc 8.4*.
Screening O=C(Nc1sc2c(c1C(=O)O)CCC2)c1ccco1 returned SR-BI DiI-HDL act 4, SMARCA2 act 9.1*, AHR act 5, CR mimetic SO 124, SR-BI DiI inh -4, SMARCA2 act conf 3 and GAL4-VP16 Luc 4.
Screening O=C(Nc1ccc2c(c1)OCO2)N1CCN(Cc2ccco2)CC1 returned SR-BI DiI-HDL act 26, SMARCA2 act 11*, AHR act 39, CR mimetic SO 75, Hep lipid drop -1, SR-BI DiI inh -26, SMARCA2 act conf 0 and GAL4-VP16 Luc 12*.
For Cc1ccc2nc3c(cc(C(=O)NCc4ccco4)c(=N)n3C3CCCC3)c(=O)n2c1 the results were SR-BI DiI-HDL act 15, SMARCA2 act 9.1*, AHR act 2, CR mimetic SO 99, Hep lipid drop -15, SR-BI DiI inh -15, SMARCA2 act conf 15* and GAL4-VP16 Luc 3.
For CC(=O)N1CCN(C2=Nc3cccc4cccc2c34)CC1 the results were SR-BI DiI-HDL act 9, SMARCA2 act -1, AHR act 2, CR mimetic SO 95 and SR-BI DiI inh -9.
Screening Cc1nn(C)c(C)c1CNC(=O)Nc1ccc(Cl)cc1 returned SR-BI DiI-HDL act -7, SMARCA2 act 9.5*, AHR act 10, CR mimetic SO 115, Hep lipid drop -11, SR-BI DiI inh 7, SMARCA2 act conf 1 and GAL4-VP16 Luc 6.4*.
For O=C(/C=C/Sc1ccccc1)c1ccc(Cl)cc1 the results were SR-BI DiI-HDL act 16, SMARCA2 act 8.1*, AHR act -1, CR mimetic SO 92, Hep lipid drop -30, SR-BI DiI inh -16, SMARCA2 act conf 5 and GAL4-VP16 Luc 6.4*.
`CCOc1cc(/C=N/Nc2cccc(C(=O)O)c2)ccc1OC(=O)c1ccccc1` gave SR-BI DiI-HDL act -15, SMARCA2 act 11*, Hep lipid drop 1, SR-BI DiI inh 15, SMARCA2 act conf 5 and GAL4-VP16 Luc 18*.
`Cc1c(C(=O)N2CCCC2)c(S(=O)(=O)Nc2cccc(Br)c2)c(C)n1C` gave SR-BI DiI-HDL act 2, SMARCA2 act -2, AHR act 4, CR mimetic SO 103, Hep lipid drop -22 and SR-BI DiI inh -2.
`CC(C)[C@H](CO)Nc1nc(NCc2ccc(S(N)(=O)=O)cc2)c2ncn(C(C)C)c2n1` gave SR-BI DiI-HDL act 5, SMARCA2 act 10*, AHR act 15, CR mimetic SO 105, Hep lipid drop -5, SR-BI DiI inh -5, SMARCA2 act conf 7.9* and GAL4-VP16 Luc 0.
For Cc1ccc(C(=O)/C=C/c2ccc(Br)cc2)o1 the results were SR-BI DiI-HDL act 12, SMARCA2 act -1, AHR act -14, CR mimetic SO 100 and SR-BI DiI inh -12.
Screening CC(=O)O[C@@H]1[C@H]2[C@@H](C[C@@H](C)[C@@H]3C=CC(=O)[C@@]13C)OC(=O)[C@@H]2C returned SR-BI DiI-HDL act 12, SMARCA2 act -1, AHR act 1, CR mimetic SO 95, Hep lipid drop -35 and SR-BI DiI inh -12.
For C(#Cc1ccccc1)Cn1nnc2ccccc21 the results were SR-BI DiI-HDL act 9, SMARCA2 act -1, AHR act 4, CR mimetic SO 95, Hep lipid drop 9 and SR-BI DiI inh -9.
`COCCNS(=O)(=O)c1ccc(F)c(OC)c1` gave SR-BI DiI-HDL act -1, SMARCA2 act 14*, AHR act 3, CR mimetic SO 135, Hep lipid drop 0, SR-BI DiI inh 1, SMARCA2 act conf -1 and GAL4-VP16 Luc 1.
Screening CCC1CSC(=Nc2ccc(C)cc2)N1C(=O)CN1C(=O)NC2(CCCC2)C1=O (stereo unspecified) returned SR-BI DiI-HDL act 0, SMARCA2 act 9.7*, AHR act 0, CR mimetic SO 116, Hep lipid drop -12, SR-BI DiI inh 0, SMARCA2 act conf 11* and GAL4-VP16 Luc 8.2*.
Screening O=C(Nc1ccc(Cl)cc1)N1CCN(Cc2nc3ccccc3c(=O)[nH]2)CC1 returned SMARCA2 act -4.
`O=S(=O)(/N=C(/NC(=S)Nc1ccccc1)c1ccccc1)c1ccc(Cl)cc1` gave SR-BI DiI-HDL act -4, SMARCA2 act 8.8*, AHR act -2, CR mimetic SO 74, Hep lipid drop 20, SR-BI DiI inh 4, SMARCA2 act conf 9.2* and GAL4-VP16 Luc 6.4*.
`O=C(NC1CCCCN(Cc2cccc(C(F)(F)F)c2)C1=O)c1ccc(F)cc1` (stereo unspecified) gave SMARCA2 act -3.
Cc1cccn2cc(-c3c[nH]c4ccccc34)nc12 was read as SR-BI DiI-HDL act -24, SMARCA2 act 17*, AHR act 59*, CR mimetic SO 144, Hep lipid drop 4, SR-BI DiI inh 24, SMARCA2 act conf 6 and GAL4-VP16 Luc 10*.
Screening O=c1c2ccccc2nc2c3ccccc3c(NCCN3CCOCC3)nn12 returned SMARCA2 act 33*, AHR act 13, CR mimetic SO 113, Hep lipid drop -3, SMARCA2 act conf 45* and GAL4-VP16 Luc 0.
For COC(=O)C1=C(C)N(C)C(=NCc2cc(OC)c(OC)c(OC)c2)NC1c1ccc(C(F)(F)F)cc1 (stereo unspecified) the results were SMARCA2 act -6.
For CC1CCN(CCc2nc3cc(NC(=O)NC4CCCCC4)ccc3n2C)CC1 the results were SR-BI DiI-HDL act 15, SMARCA2 act 8.5*, AHR act -6, CR mimetic SO 101, SR-BI DiI inh -15, SMARCA2 act conf 4 and GAL4-VP16 Luc 1.
Cc1ccc(NC(=O)N2CCN(Cc3ccc4c(c3)OCO4)CC2)cc1 was read as SR-BI DiI-HDL act -6, SMARCA2 act -1, AHR act -1, CR mimetic SO 86, Hep lipid drop 16 and SR-BI DiI inh 6.
`O=c1c2c(-c3ccccc3)csc2nc2c3ccccc3c(NCCN3CCOCC3)nn12` gave SR-BI DiI-HDL act 21, SMARCA2 act 5, Hep lipid drop -14 and SR-BI DiI inh -21.
For Cc1ccc(NC(=O)/C=C/c2ccc3c(c2)OCO3)nc1 the results were SR-BI DiI-HDL act 23, SMARCA2 act 9.3*, AHR act 36, CR mimetic SO 100, Hep lipid drop -5, SR-BI DiI inh -23, SMARCA2 act conf 12* and GAL4-VP16 Luc 6.6*.
